# Like-named read-outs stand apart in the source and are kept apart here.
# Columns and labels:
# [1] = system: juvenile Fmr1 knockout mice; settings: ref Armstrong et al., 2020; cited from earlier work
# [2] = system: juvenile Fmr1 knockout mice; experiment: Audiogenic seizures; format: in vivo, mouse; settings: for lethality: vehicle 60%; for seizure prevalence (TCS): vehicle 70%; for mean WRJ duration (± SD): vehicle 10 (±5)
# m5-HT2A [3] = molecular target: T1, m5-HT2A (Mus musculus, UniProt P35363); experiment: Radioligand competition binding, [3H]Ketanserin, m5-HT2A in HEK293 membranes
# h5-HT2C-INI [4] = molecular target: T2, h5-HT2C-INI (Homo sapiens, UniProt P28335); format: binding; settings: [3H]Mesulergine, one-site fit Ki
# T2 sequence (P28335 33-458): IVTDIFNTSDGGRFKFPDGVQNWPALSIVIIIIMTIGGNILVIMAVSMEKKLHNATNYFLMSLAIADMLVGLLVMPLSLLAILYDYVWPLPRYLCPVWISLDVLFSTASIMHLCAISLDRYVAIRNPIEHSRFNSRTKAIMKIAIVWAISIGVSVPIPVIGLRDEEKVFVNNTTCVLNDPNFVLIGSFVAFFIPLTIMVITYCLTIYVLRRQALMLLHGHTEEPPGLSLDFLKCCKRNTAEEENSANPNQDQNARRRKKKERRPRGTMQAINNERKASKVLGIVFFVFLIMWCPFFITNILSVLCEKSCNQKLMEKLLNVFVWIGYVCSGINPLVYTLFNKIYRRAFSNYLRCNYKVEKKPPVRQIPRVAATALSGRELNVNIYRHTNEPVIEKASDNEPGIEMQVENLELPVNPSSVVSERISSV
# m5-HT2C-VNV [5] = molecular target: T3, m5-HT2C-VNV (Mus musculus, UniProt P34968, I157V/I161V); format: binding
# T3 sequence (P34968 33-459 I157V/I161V): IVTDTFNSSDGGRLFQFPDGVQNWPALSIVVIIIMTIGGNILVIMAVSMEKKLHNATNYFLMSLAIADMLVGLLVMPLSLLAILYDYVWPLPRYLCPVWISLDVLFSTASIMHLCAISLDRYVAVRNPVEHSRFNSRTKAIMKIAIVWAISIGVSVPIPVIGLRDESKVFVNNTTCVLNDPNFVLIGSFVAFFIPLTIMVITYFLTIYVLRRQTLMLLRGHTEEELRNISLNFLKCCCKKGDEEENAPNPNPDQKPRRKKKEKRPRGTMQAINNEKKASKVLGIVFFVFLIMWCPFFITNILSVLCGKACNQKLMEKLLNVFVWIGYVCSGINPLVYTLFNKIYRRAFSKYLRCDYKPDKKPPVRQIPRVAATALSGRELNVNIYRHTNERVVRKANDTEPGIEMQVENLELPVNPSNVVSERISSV
# h5-HT2A = h5-HT2A (Homo sapiens, UniProt P28223); experiment: 5-HT2AR-mediated phosphoinositide hydrolysis, h5-HT2A in HEK293 cells; format: cell-based; settings: relative to 5-HT
# m5-HT2A [6] = molecular target: T1, m5-HT2A; experiment: 5-HT2AR-mediated phosphoinositide hydrolysis, m5-HT2A in HEK293 cells; format: cell-based
# h5-HT2C-INI [7] = molecular target: T2, h5-HT2C-INI; experiment: 5-HT2CR-mediated phosphoinositide hydrolysis, h5-HT2C-INI in HEK293 cells; format: cell-based; settings: for agonist efficacy: relative to 5-HT
# m5-HT2C-VNV [8] = molecular target: T3, m5-HT2C-VNV; experiment: 5-HT2CR-mediated phosphoinositide hydrolysis, m5-HT2C-VNV in HEK293 cells; format: cell-based; settings: for agonist efficacy: relative to 5-HT
# C57BL/6J mice [9] = experiment: DOI-elicited head-twitch response; format: in vivo, mouse; settings: for HTR (mean count): 10-minute session
# Outline: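 C57BL/6J mice were acclimated to the testing room for ≥60 min. They then received s.c. vehicle (Milli-Q water) or test compound (1, 3 or 5.6 mg/kg), followed 10 min later by s.c. 5-HT2R agonist challenge (1.0 mg/kg). After a further 10 min, mice were placed in the open field for a 10-min session. Head twitches (rapid, discrete head jerks) were counted with a tally counter by an observer blind to treatment.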
# C57BL/6J mice [10] = experiment: Head-twitch response; format: in vivo, mouse; settings: vehicle 2.6
# C57BL/6J mice [11] = experiment: Locomotor activity in open field; format: in vivo, mouse
# [12] = steady-state clinical dosing of 10 mg twice daily in monkeys; ref FDA briefing document NDA22529; cited from earlier work
# [13] = phosphoinositide hydrolysis, mean
# [14] = phosphoinositide hydrolysis, mean (95% CI)
# [15] = lorcaserin 5.6 mg/kg with M100907 0.03 mg/kg pretreatment
# [16] = 30 mg/kg i.p., 30 min before test
# T1 sequence (P35363 whole entry): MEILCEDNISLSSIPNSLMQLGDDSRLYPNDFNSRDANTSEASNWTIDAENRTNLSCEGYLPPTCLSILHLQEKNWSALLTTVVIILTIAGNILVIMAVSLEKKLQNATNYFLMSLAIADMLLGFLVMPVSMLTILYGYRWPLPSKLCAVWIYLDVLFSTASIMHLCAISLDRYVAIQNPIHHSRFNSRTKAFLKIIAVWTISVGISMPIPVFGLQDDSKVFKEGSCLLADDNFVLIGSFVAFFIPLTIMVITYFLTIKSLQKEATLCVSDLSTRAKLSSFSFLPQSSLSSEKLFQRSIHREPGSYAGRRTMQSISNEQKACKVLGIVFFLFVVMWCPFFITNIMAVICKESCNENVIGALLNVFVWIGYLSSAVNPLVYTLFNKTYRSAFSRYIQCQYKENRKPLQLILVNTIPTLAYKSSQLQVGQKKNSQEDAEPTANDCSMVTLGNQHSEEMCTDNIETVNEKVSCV
# Sequence of h5-HT2A (P28223 whole entry): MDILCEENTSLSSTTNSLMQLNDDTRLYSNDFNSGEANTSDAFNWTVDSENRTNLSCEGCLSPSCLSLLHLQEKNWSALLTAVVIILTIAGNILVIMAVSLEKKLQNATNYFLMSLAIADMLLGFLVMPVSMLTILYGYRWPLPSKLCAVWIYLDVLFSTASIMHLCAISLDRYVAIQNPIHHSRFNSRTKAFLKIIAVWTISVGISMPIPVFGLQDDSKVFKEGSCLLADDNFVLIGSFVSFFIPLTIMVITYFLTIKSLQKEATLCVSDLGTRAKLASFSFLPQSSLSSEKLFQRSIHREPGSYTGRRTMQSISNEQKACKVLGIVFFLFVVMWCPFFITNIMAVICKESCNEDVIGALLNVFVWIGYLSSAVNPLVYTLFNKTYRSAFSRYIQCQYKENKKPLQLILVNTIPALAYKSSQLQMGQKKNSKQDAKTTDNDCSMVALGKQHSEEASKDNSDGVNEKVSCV
smiles,measurement,setting,value
"CN(C)[C@H]1CCc2c(cccc2-c2ccccc2F)C1 [FPT, (S)-5-(2’-Fluorophenyl)-N,N-dimethyl-1,2,3,4-tetrahydronaphthalen-2-amine]",prevention of AGSs,[1],completely prevents AGSs
COc1cccc([C@H](O)C2CCN(CCc3ccc(F)cc3)CC2)c1OC [M100907],lethality,[2]; 0.03 mg/kg i.p. alone,88%
same,seizure prevalence (TCS),[2]; 0.03 mg/kg i.p. alone,100%
"COc1cc(CC(C)N)c(OC)cc1I (racemic) [DOI, (±)-2,5-dimethoxy-4-iodoamphetamine]",Ki,"m5-HT2A [3]; [3H]Ketanserin, one-site fit Ki, mean",33 nM
same,pKi (95% CI),"m5-HT2A [3]; [3H]Ketanserin, one-site fit Ki, mean (95% CI)",7.48 (7.54 to 7.42)
same,pKi (95% CI) at the high-affinity site,m5-HT2A [3]; two-site fit Ki model,8.01 (8.70 to 7.64)
same,pKi (95% CI) at the low-affinity site,m5-HT2A [3]; two-site fit Ki model,7.02 (7.32 to 6.30)
same,Ki,h5-HT2C-INI [4]; mean,96 nM
same,pKi (95% CI),h5-HT2C-INI [4]; mean (95% CI),7.02 (7.11 to 6.93)
same,Ki,"m5-HT2C-VNV [5]; [3H]Mesulergine, one-site fit Ki, mean",65 nM
same,pKi (95% CI),"m5-HT2C-VNV [5]; [3H]Mesulergine, one-site fit Ki, mean (95% CI)",7.19 (7.28 to 7.10)
same,agonist efficacy,h5-HT2A,full efficacy h5-HT2AR agonist activity
same,EC50,m5-HT2A [6]; [13],1 nM
same,pEC50 (95% CI),m5-HT2A [6]; [14],9.00 (9.44 to 8.57)
same,agonist efficacy,m5-HT2A [6]; relative to 5-HT,full efficacy m5-HT2AR agonist activity
same,EC50,h5-HT2C-INI [7]; [13],4.1 nM
same,pEC50 (95% CI),h5-HT2C-INI [7]; [14],8.39 (8.76 to 8.04)
same,agonist efficacy,h5-HT2C-INI [7],full agonists
same,EC50,m5-HT2C-VNV [8]; [13],8 nM
same,pEC50 (95% CI),m5-HT2C-VNV [8]; [14],8.10 (8.41 to 7.80)
same,agonist efficacy,m5-HT2C-VNV [8],full agonists
same,HTR (mean count),C57BL/6J mice [9]; DOI 1 mg/kg s.c. alone,37.6
same,more HTRs than SB242084 plus lorcaserin,C57BL/6J mice [9]; DOI 1 mg/kg vs SB242084 plus lorcaserin 3 mg/kg,5 fold
CN1C[C@@H](NS(=O)(=O)N(C)C)C[C@@H]2c3cccc4c3c(cn4C)C[C@H]21 [Mesulergine],Ki,m5-HT2C-VNV [5],3.39 nM
O=C(c1ccc(F)cc1)C1CCN(CCn2c(=O)[nH]c3ccccc3c2=O)CC1 [Ketanserin],Ki,"m5-HT2A [3]; pKi (95% CI), [3H]Ketanserin, one-site fit Ki, mean (95% CI)",2.69 nM
C[C@H]1CNCCc2ccc(Cl)cc21 [Lorcaserin],Ki,"m5-HT2A [3]; Ki, [3H]Ketanserin, one-site fit Ki, mean",4460 nM
same,Ki,m5-HT2C-VNV [5],741 nM
same,EC50,"m5-HT2A [6]; EC50, phosphoinositide hydrolysis, mean",212 nM
same,Emax,m5-HT2A [6]; HEK293,84.6%
same,EC50,"m5-HT2A [6]; pEC50 (95% CI), phosphoinositide hydrolysis, mean (95% CI)",209 nM
same,agonist efficacy,h5-HT2C-INI [7],full agonists
same,EC50,m5-HT2C-VNV [8],15.8 nM
same,agonist efficacy,m5-HT2C-VNV [8],full agonists
same,lethality,[2]; 1 mg/kg i.p.,67%
same,seizure prevalence (TCS),[2]; 1 mg/kg i.p.,83%
same,lethality,[2]; 3 mg/kg i.p.,28%
same,seizure prevalence (TCS),[2]; 3 mg/kg i.p.,56%
same,attenuation of AGS lethality,"[2]; 3 mg/kg, relative to vehicle, not significant (P=0.06)",32%
same,attenuation of AGS prevalence,"[2]; 3 mg/kg, relative to vehicle, not significant (P=0.5)",14%
same,mean WRJ duration (± SD),[2]; 5.6 mg/kg alone,19 (±12) seconds
same,lethality,[2]; 5.6 mg/kg i.p.,78%
same,seizure prevalence (TCS),[2]; 5.6 mg/kg i.p.,94%
same,mean WRJ duration (± SD),[2]; 5.6 mg/kg in combination with M100907 0.03 mg/kg,20 (±14) seconds
same,mean TCS onset latency (± SD),"[2]; 5.6 mg/kg, vehicle 41 (±8)",58 (±21) seconds
same,lethality,[2]; 10 mg/kg i.p.,78%
same,seizure prevalence (TCS),[2]; 10 mg/kg i.p.,89%
same,effect on WRJ latency,"[2]; 1, 3, 5.6, 10 mg/kg",did not affect WRJ latency
same,prevention of AGSs,[2]; 1-10 mg/kg i.p.,ineffective at preventing AGSs
same,lethality,[2]; [15],50%
same,seizure prevalence (TCS),[2]; [15],90%
same,behaviours observed in treated animals,[2]; some animals that received lorcaserin,purposeless oral movements
same,HTR (mean count),C57BL/6J mice [10]; 3 mg/kg s.c. alone,4.1
same,HTR (mean count),C57BL/6J mice [10]; lorcaserin 3 mg/kg with SB242084 0.5 mg/kg s.c.,7
same,HTR (mean count),C57BL/6J mice [10]; lorcaserin 3 mg/kg with SB242084 1 mg/kg s.c.,6.3
same,HTR (mean count),C57BL/6J mice [9]; lorcaserin 3 mg/kg plus DOI 1 mg/kg,44.1
same,HTR (mean count),C57BL/6J mice [9]; lorcaserin 5.6 mg/kg plus DOI 1 mg/kg,44.9
same,effect on locomotor activity,"C57BL/6J mice [11]; 3 mg/kg s.c. alone, relative to vehicle (P<0.0001)",significantly reduced locomotor activity
same,effect on locomotor activity,"C57BL/6J mice [11]; lorcaserin 3 mg/kg combined with SB242084 0.5 mg/kg, relative to vehicle (P=0.0003)",significantly enhanced locomotor activity
same,brain concentrations,[12],~ 1.7 μM
"Cc1cccc(C#Cc2ccccc2)n1 [MPEP, 2-methyl-6-(phenylethynyl)pyridine]",lethality,[2]; [16],12%
same,seizure prevalence (TCS),[2]; [16],12%
same,mean latency (± SD) to first episode of WRJ,"[2]; 30 mg/kg, vehicle 36 (±11)",160 (±19) seconds
Cc1cc2c(cc1Cl)N(C(=O)Nc1ccc(Oc3cccnc3C)nc1)CC2 [SB242084],effect on lorcaserin (3 mg/kg) reduced locomotor activity,C57BL/6J mice [11]; SB242084 0.5 mg/kg and 1 mg/kg s.c.,overturned

# Reference: PMC8296307 (Epilepsy research, 2021)
